Results taken from ChEMBL document CHEMBL5620363, “HIV-1 protease inhibitors with a P1 phosphonate modification maintain potency against drug-resistant variants by increased interactions with flap residues” (Eur J Med Chem, 2023).
pEC50, pKi: −log10 of the molar value.

Experiments:
in vitro = settings: human
TZM = assay: Cytotoxicity against human TZM-bl cells incubated for 48 hrs by absorbance based assay; type: toxicity, cell-based
[1] = (§1) Binding affinity to drug-resistant HIV-1 protease I13V/G16E/V32I/L33F/K45I/M46I/V82F/I84V mutant expressed in Escherichia coli TAP-106 cells assessed as inhibition constant using a EDANS/DABCYL FRET-peptide substrate preincubated for 1 hr followed by substrate addition measured after 1 hr by fluorogenic assay; set-up: species or system Human immunodeficiency virus 1
Protease [2] = target: Protease (Human immunodeficiency virus 1, UniProt Q9YQ12, I84V); assay: Binding affinity to drug-resistant HIV-1 protease I84V mutant expressed in Escherichia coli TAP-106 cells assessed as inhibition constant using a EDANS/DABCYL FRET-peptide substrate preincubated for 1 hr followed by substrate addition measured after 1 hr by fluorogenic assay
Sequence of Protease (Human immunodeficiency virus 1, UniProt Q9YQ12, I84V) (Q9YQ12 entry or part of it I84V): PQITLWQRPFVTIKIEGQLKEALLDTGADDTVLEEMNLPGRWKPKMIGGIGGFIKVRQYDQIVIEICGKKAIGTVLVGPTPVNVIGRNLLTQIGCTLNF

Protease [3] = target: Protease (Human immunodeficiency virus 1, UniProt Q9YQ12, A71V/I50V); assay: Binding affinity to drug-resistant HIV-1 protease I50V/A71V mutant expressed in Escherichia coli TAP-106 cells assessed as inhibition constant using a EDANS/DABCYL FRET-peptide substrate preincubated for 1 hr followed by substrate addition measured after 1 hr by fluorogenic assay
Sequence of Protease (Human immunodeficiency virus 1, UniProt Q9YQ12, A71V/I50V) (Q9YQ12 entry or part of it A71V/I50V): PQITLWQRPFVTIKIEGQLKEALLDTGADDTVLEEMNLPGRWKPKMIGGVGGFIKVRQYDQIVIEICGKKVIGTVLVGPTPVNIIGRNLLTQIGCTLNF

[4] = as §1, with “I13V/G16E/V32I/L33F/K45I/M46I/V82F/I84V/A71V/L76V/I54L” for “I13V/G16E/V32I/L33F/K45I/M46I/V82F/I84V”; set-up: species or system Human immunodeficiency virus 1
[5] = as §1, with “I13V/G16E/V32I/L33F/K45I/M46I/V82F/I84V/A71V/L76V” for “I13V/G16E/V32I/L33F/K45I/M46I/V82F/I84V”; set-up: species or system Human immunodeficiency virus 1
[6] = test system: Human immunodeficiency virus 1; assay: Antiviral activity against wild-type HIV-1 NL4-3 infected in human TZM-bl cells using virus particles harvested from 18 hrs drug-treated HEK293T cells harboring viral transfection assessed as reduction in viral infection measured after 48 hrs in TZM-bl cells by luciferase based assay; type: functional, organism-based; settings: Human immunodeficiency virus 1, NL4-3, TZM-bl
HEK-293T = assay: (§2) Cytotoxicity against HEK293T cells incubated for 48 hrs by absorbance based assay; type: toxicity, cell-based; settings: human, hek-293t, 48 h
[7] = test system: Human immunodeficiency virus 1; assay: (§3) Antiviral activity against drug-resistant HIV-1 harboring protease L10F/I13V/L33F/K45R/M46I/I47V/I50V/F53L/I54L/I66F/A71V/T74A/L76S/V82I mutant infected in human TZM-bl cells using virus particles harvested from 24 hrs drug-treated human CEM cells infected with virus assessed as reduction in viral infection measured after 48 hrs in TZM-bl cells by Firefly luciferase based assay; type: functional, organism-based; settings: Human immunodeficiency virus 1, TZM-bl
Outline: (§4)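 Virus stocks grown by infecting 3 × 10^6 CEM cells with virus at 37 °C for 2–3 h, then RPMI with medium changes every 48 h until CPE. Infected CEM cells plated onto five-fold serial inhibitor dilutions in RPMI (top 100 μM).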

[8] = test system: Human immunodeficiency virus 1; assay: Antiviral activity against drug-resistant HIV-1 harboring protease L10I/V11I/I13V/K14R/A22V/E35D/M36I/N37D/G48M/F53L/I54V/I62V/L63P/A71V/T74S/V82A/I84V/T91S/Q92K mutant infected in human TZM-bl cells using virus particles harvested from 24 hrs drug-treated human CEM cells infected with virus assessed as reduction in viral infection measured after 48 hrs in TZM-bl cells by Firefly luciferase based …; type: functional, organism-based; settings: Human immunodeficiency virus 1, TZM-bl
[9] = test system: Human immunodeficiency virus 1; assay: as §3, with “L10F/I15V/M46I/I47V/I50V/F53L/A71V/V82I/I84V/L89T” for “L10F/I13V/L33F/K45R/M46I/I47V/I50V/F53L/I54L/I66F/A71V/T74A/L76S/V82I”; type: functional, organism-based; settings: Human immunodeficiency virus 1, TZM-bl
Outline: as §4

[10] = test system: Human immunodeficiency virus 1; assay: Antiviral activity against wild-type HIV-1 NL4-3 infected in human TZM-bl cells using virus particles harvested from 24 hrs drug-treated human CEM cells infected with virus assessed as reduction in viral infection measured after 48 hrs in TZM-bl cells by Firefly luciferase based assay; type: functional, organism-based; settings: Human immunodeficiency virus 1, NL4-3, TZM-bl
Outline: as §4

[11] = test system: Human immunodeficiency virus 1; assay: as §3, with “L10F/V11I/I13V/V32I/L33F/K43T/M46L/I54L/A71V/V82I/I84V/L89M/T91S/Q92R” for “L10F/I13V/L33F/K45R/M46I/I47V/I50V/F53L/I54L/I66F/A71V/T74A/L76S/V82I”; type: functional, organism-based; settings: Human immunodeficiency virus 1, TZM-bl
Outline: as §4

[12] = test system: Human immunodeficiency virus 1; assay: as §3, with “RT mutation/protease I13V/G16E/V32I/L33F/K45I/M46I/A71V/L76V/V82F/I84V” for “protease L10F/I13V/L33F/K45R/M46I/I47V/I50V/F53L/I54L/I66F/A71V/T74A/L76S/V82I”; type: functional, organism-based; settings: Human immunodeficiency virus 1, TZM-bl
Outline: as §4

[13] = test system: Human immunodeficiency virus 1; assay: Antiviral activity against DRV-resistant HIV-1 infected in human TZM-bl cells using virus particles harvested from 24 hrs drug-treated human CEM cells infected with virus assessed as reduction in viral infection measured after 48 hrs in TZM-bl cells by Firefly luciferase based assay; type: functional, organism-based; settings: Human immunodeficiency virus 1, TZM-bl
Outline: as §4

[14] = test system: Human immunodeficiency virus 1; assay: as §3, with “Gag mutation/protease I13V/G16E/V32I/L33F/K45I/M46I/A71V/L76V/V82F/I84V” for “protease L10F/I13V/L33F/K45R/M46I/I47V/I50V/F53L/I54L/I66F/A71V/T74A/L76S/V82I”; type: functional, organism-based; settings: Human immunodeficiency virus 1, TZM-bl
Outline: as §4

[15] = as §2; type: toxicity, cell-based, HEK-293T; settings: human, HEK293T cells

SMILES | selectivity ratio (in vitro) | CC50 (TZM) [nM] | pKi [1] | pKi (Protease [2]) | pKi (Protease [3]) | pKi [4] | pKi [5] | pEC50 [6] | CC50 (HEK-293T) [nM] | pEC50 [7] | pEC50 [8] | pEC50 [9] | pEC50 [10] | pEC50 [11] | pEC50 [12] | pEC50 [13] | pEC50 [14] | CC50 at 48 h [15] [nM]
CCOP(=O)(COc1ccc(C[C@H](NC(=O)O[C@H]2CO[C@H]3OCC[C@H]32)[C@H](O)CN(C[C@@H](C)CC)S(=O)(=O)c2ccc(OC)cc2)cc1)OCC | 3.45 | 78000 | 9.11 | > 11.30 | > 11.30 | 7.98 | 8.43 | 8.02 | 33000 | – | – | – | – | – | – | – | – | –
CCOP(=O)(COc1ccc(C[C@H](NC(=O)O[C@H]2CO[C@H]3OCC[C@H]32)[C@H](O)CN(CC(CC)CC)S(=O)(=O)c2ccc(CO)cc2)cc1)OCC | 4.06 | > 100000 | 8.66 | > 11.30 | > 11.30 | 7.09 | 7.49 | 7.77 | 69000 | – | – | – | – | – | – | – | – | –
CC(C)CN(C[C@@H](O)[C@H](Cc1ccccc1)NC(=O)O[C@H]1CO[C@H]2OCC[C@H]21)S(=O)(=O)c1ccc(N)cc1 | – | – | – | – | – | – | – | 8.11 | – | 4.89 | 7.25 | 5.73 | 8.10 | 4.80 | 5.84 | < 4.00 | – | –
CCOP(=O)(COc1ccc(C[C@H](NC(=O)O[C@H]2CO[C@H]3OCC[C@H]32)[C@H](O)CN(CC(C)C)S(=O)(=O)c2ccc3ncsc3c2)cc1)OCC | 4.33 | > 100000 | 9.03 | > 11.30 | > 11.30 | 7.82 | 8.72 | 7.98 | 45000 | – | – | – | – | – | – | – | – | –
CCOP(=O)(COc1ccc(C[C@H](NC(=O)O[C@H]2CO[C@H]3OCC[C@H]32)[C@H](O)CN(CC(CC)CC)S(=O)(=O)c2ccc3c(c2)OCO3)cc1)OCC | – | > 100000 | 9.43 | > 11.30 | > 11.30 | 8.16 | 8.80 | 8.51 | 21000 | – | > 8.00 | – | 8.52 | – | – | – | – | –
CCOP(=O)(COc1ccc(C[C@H](NC(=O)O[C@H]2CO[C@H]3OCC[C@H]32)[C@H](O)CN(CC(C)C)S(=O)(=O)c2ccc(OC)cc2)cc1)OCC | 4.24 | > 100000 | 9.25 | > 11.30 | > 11.30 | 8.44 | 8.68 | 7.93 | 50000 | – | – | – | – | – | – | – | – | –
CCOP(=O)(COc1ccc(C[C@H](NC(=O)O[C@H]2CO[C@H]3OCC[C@H]32)[C@H](O)CN(CC(CC)CC)S(=O)(=O)c2ccc(OC)cc2)cc1)OCC | – | 59000 | 9.11 | > 11.30 | > 11.30 | 8.66 | 8.90 | 8.29 | 22000 | – | > 8.00 | – | 8.30 | – | 7.07 | – | 7.42 | –
CCOP(=O)(COc1ccc(C[C@H](NC(=O)O[C@H]2CO[C@H]3OCC[C@H]32)[C@H](O)CN(C[C@@H](C)CC)S(=O)(=O)c2ccc(N)cc2)cc1)OCC | 4.02 | > 100000 | 7.88 | > 11.30 | > 11.30 | 6.59 | 6.84 | 7.64 | 92000 | – | – | – | – | – | – | – | – | –
CCOP(=O)(COc1ccc(C[C@H](NC(=O)O[C@H]2CO[C@H]3OCC[C@H]32)[C@H](O)CN(CC(C)C)S(=O)(=O)c2ccc3c(c2)OCO3)cc1)OCC | 12 | > 100000 | 8.66 | > 11.30 | > 11.30 | 7.20 | 8.35 | 8.25 | 68000 | – | – | – | – | – | – | – | – | –
CCOP(=O)(COc1ccc(C[C@H](NC(=O)O[C@H]2CO[C@H]3OCC[C@H]32)[C@H](O)CN(C[C@@H](C)CC)S(=O)(=O)c2ccc3c(c2)OCO3)cc1)OCC | – | > 100000 | – | > 11.30 | > 11.30 | – | – | – | 31000 | – | – | – | – | – | – | – | – | –
CCOP(=O)(COc1ccc(C[C@H](NC(=O)O[C@H]2CO[C@H]3OCC[C@H]32)[C@H](O)CN(CC(CC)CC)S(=O)(=O)c2ccc(N)cc2)cc1)OCC | 2.75 | 96000 | 8.33 | > 11.30 | > 11.30 | 6.97 | 7.29 | 7.80 | 44000 | – | – | – | – | – | – | – | – | –
CCOP(=O)(COc1ccc(C[C@H](NC(=O)O[C@H]2CO[C@H]3OCC[C@H]32)[C@H](O)CN(C[C@@H](C)CC)S(=O)(=O)c2ccc(CO)cc2)cc1)OCC | > 3.66 | – | 8.30 | > 11.30 | > 11.30 | 6.99 | 7.28 | 7.56 | – | – | – | – | – | – | – | – | – | > 100000
CCC(CC)CN(C[C@@H](O)[C@H](Cc1ccccc1)NC(=O)O[C@H]1CO[C@H]2OCC[C@H]21)S(=O)(=O)c1ccc2c(c1)OCO2 | – | – | – | – | – | – | – | – | – | < 4.00 | – | 5.19 | 8.22 | 5.24 | – | 6.11 | – | –
CCOP(=O)(COc1ccc(C[C@H](NC(=O)O[C@H]2CO[C@H]3OCC[C@H]32)[C@H](O)CN(C[C@@H](C)CC)S(=O)(=O)c2ccc3ncsc3c2)cc1)OCC | 2.32 | 53000 | 8.74 | > 11.30 | > 11.30 | 8.04 | 8.92 | 8.00 | 23000 | – | – | – | – | – | – | – | – | –
CCOP(=O)(COc1ccc(C[C@H](NC(=O)O[C@H]2CO[C@H]3OCC[C@H]32)[C@H](O)CN(CC(CC)CC)S(=O)(=O)c2ccc3ncsc3c2)cc1)OCC | 2.06 | 43000 | 9.60 | > 11.30 | > 11.30 | 8.49 | 9.62 | 7.97 | 22000 | – | – | – | – | – | – | – | – | –
